Hit rate of the full screen: of about 300,000 compounds, about 1,200 (0.4%) were called active. The sample holds actives, similar compounds and a random draw of the others, so the mix is not that of the screen.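 Rule for the calls: active = B-score over 3 SD under the library average, no early fluorescence shift, positive overall ratio signal; inactive = the rest.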

Sequence of Short transient receptor potential channel 4 (Mus musculus) (Q9QUQ5 whole entry, looked up): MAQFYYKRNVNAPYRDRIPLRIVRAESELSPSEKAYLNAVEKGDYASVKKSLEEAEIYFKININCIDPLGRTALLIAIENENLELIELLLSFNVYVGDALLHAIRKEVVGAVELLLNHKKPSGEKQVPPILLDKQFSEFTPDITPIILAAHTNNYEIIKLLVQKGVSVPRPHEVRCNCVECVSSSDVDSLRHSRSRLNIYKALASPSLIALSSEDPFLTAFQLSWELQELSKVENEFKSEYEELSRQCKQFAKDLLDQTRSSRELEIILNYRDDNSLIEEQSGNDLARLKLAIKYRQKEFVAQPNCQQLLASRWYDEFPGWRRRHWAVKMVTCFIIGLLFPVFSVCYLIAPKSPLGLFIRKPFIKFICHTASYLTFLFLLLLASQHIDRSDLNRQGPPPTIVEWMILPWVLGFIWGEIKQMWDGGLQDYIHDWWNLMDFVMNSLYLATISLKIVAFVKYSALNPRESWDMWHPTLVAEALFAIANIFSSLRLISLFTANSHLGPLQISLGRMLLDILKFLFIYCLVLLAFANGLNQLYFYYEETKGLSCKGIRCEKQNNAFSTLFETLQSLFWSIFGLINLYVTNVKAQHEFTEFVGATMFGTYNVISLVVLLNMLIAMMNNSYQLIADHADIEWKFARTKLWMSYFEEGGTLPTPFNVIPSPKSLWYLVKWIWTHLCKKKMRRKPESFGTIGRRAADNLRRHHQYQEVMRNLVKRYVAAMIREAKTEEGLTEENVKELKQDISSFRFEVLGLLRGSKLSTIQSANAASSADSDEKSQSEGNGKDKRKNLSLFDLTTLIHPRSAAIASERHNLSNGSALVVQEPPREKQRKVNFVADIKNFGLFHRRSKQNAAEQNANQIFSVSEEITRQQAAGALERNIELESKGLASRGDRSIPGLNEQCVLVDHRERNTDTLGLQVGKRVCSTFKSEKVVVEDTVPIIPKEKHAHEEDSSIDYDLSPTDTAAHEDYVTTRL

In the assay the target is Short transient receptor potential channel 4 (Mus musculus) (UniProt Q9QUQ5). Put plainly: blockers of DAMGO-evoked TRPC4 calcium flux – Fluo4 calcium, HEK293 TRPC4beta/mu-opioid cells, primary screen (AID 2247). The note with it: at 10 µM; stronger effect = lower value. The procedure, abridged:
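Assay system – HEK293 line stably carrying TRPC4beta and mu-opioid receptor · Doses – single dose · Detection – Fluo4 calcium-dye fluorescence, kinetic read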
A general note: Calcium flux is commonly read through the fluorescence of an indicator in the cells.
With `COC(=O)C1=C(c2cc3ccccc3s2)C[C@@H]2CC[C@H]1N2C(=O)NCCO`, the B-score is -6 (active).

For the compound `CCOC(=O)C1(CCc2ccccc2)CCN(Cc2ccco2)CC1`, the B-score was -8 (active).

For `CCOc1cccc(=NC2CCCCC2)c2c(C)[nH]c(C)c12`, the B-score result is “inactive”.

As to `COc1ccc(N=Cc2c(O)n(C)c(=O)[nH]c2=O)cc1`, the B-score result was “inactive”.

On to `CCC(=NCc1ccco1)c1c(O)n(Cc2ccccc2)c(=O)[nH]c1=O`, for which the B-score result is “inactive”.

On to `COC(=O)C1=C(c2cc3ccccc3s2)C[C@@H]2CC[C@H]1N2C(=O)NCc1cccc2ccccc12`, for which the B-score result is “inactive”.

Regarding `CSc1ccc(C(=O)C2CCCN(Cc3ccn[nH]3)C2)cc1` (stereo not given), the B-score result was “inactive”.

Take `c1ccc(CCN2CCC3(CC2)OCCO3)cc1`: the B-score entry is “inactive”.

Turning to `COc1ccc(CN2CCN(c3ccccc3F)CC2)c(OC)c1`, the B-score result is “inactive”.

Regarding `COc1ccc(C(=O)C2CN(C)CC2C(=O)c2ccc(OC)cc2)cc1` (stereo not given), the B-score entry was “inactive”.

For `COC(=O)C1=C(c2cc3ccccc3s2)C[C@@H]2CC[C@H]1N2C(=O)NC(C)C`, the B-score result was “inactive”.

Regarding `OCC#CC[N+]1(CC#Cc2ccccc2)CCCC1`, the B-score result is “inactive”.

`CNCC(O)c1cc(F)c(OCc2ccccc2)c(OCc2ccccc2)c1F` (stereo not given): the B-score result is “inactive”.

`CCOC(=O)C1(Cc2ccc(Cl)cc2)CCN(C(C)CCn2cccn2)CC1` (stereo not given): the B-score is -6 (active).

Regarding `Cc1ccc(C2CN(C)CC2C(=O)c2ccc(F)cc2)cc1` (stereo not given), the B-score is -6 (active).

Consider `CC(=O)N(C1=NCCCS1)c1ccccc1F`, for which the B-score result was “inactive”.

In the case of `CN1CCC(OC(=O)c2cccc(F)c2)CC1`, the B-score result is “inactive”.

`O=c1[nH]c(CN2CC=C(c3ccccc3)CC2)nc2scc(-c3cccs3)c12`: the B-score result was “inactive”.

`N#CC1=C(N)Oc2c(c(=O)oc3ccccc23)C1c1ccccc1OC(=O)c1cccs1` (stereo not given): the B-score result was “inactive”.

On to `CN(C)CC1CCCCC1=O` (stereo not given), for which the B-score entry was “inactive”.

The values are drawn from PubChem BioAssay AID2247 (Johns Hopkins Ion Channel Center, 2010).
